Results: ChEMBL document CHEMBL4004810, “Pharmacokinetics of the Individual Major Components of Polymyxin B and Colistin in Rats” (J Nat Prod, 2017)
Positions of bridges follow the written chain, without caps; N, C: chain ends. Non-standard residues stand in square brackets, D forms with d. Residues, ends and D or L forms follow the SMILES beside them. *: point of attachment. Heptanoyl(6-Me) = CC(C)CCCCC(=O)*; X1 = CC[C@@H](C)CCCCC(=O)*; X2 = CC[C@H](C)CCCCC(=O)*; Octanoyl = CCCCCCCC(=O)*; Dab = NCC[C@H](N)C(=O)O

Tests used:
[1] = Protein binding in Sprague-Dawley rat plasma at 5 mg/L after 30 mins by ultracentrifugation based LC-MS/MS method; format: ADME, cell-free; details: read-out: PPB (converted)
Procedure, shortened: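 Drug-free rat plasma spiked with 5 mg/L component in triplicate, incubated 30 min at 37 °C, then ultracentrifuged 215000g for 4 h at 37 °C. Two replicates sampled protein-free supernatant, one sampled total resuspension; both measured by LC-MS/MS. % bound = (total − supernatant)/total × 100.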

[2] = Elimination half life in Sprague-Dawley rat at 0.8 mg/kg, iv administered as single bolus dose by LC-MS/MS analysis; format: ADME, organism-based; details: in vivo, read-out: beta t1/2
Procedure, shortened: (§1)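 Jugular vein (dosing) and carotid artery (sampling) cannulated rats, recovered one day; 4 groups, n = 4, each given a 0.8 mg/kg iv bolus of one component. Blood sampled predose and at 10–360 min; urine collected in chilled metabolic cages over 0–6 h and 6–24 h. Plasma and urine quantified by LC-MS/MS (calibration 0.1–8.0 mg/L); parameters by noncompartmental analysis.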

[3] = Drug recovery in Sprague-Dawley rat urine at 0.8 mg/kg, iv administered as single bolus dose by LC-MS/MS analysis; format: ADME, organism-based; details: read-out: Drug recovery; procedure, shortened: as §1
[4] = Total clearance in Sprague-Dawley rat at 1 mg/kg, iv administered as bolus dose by HPLC analysis; format: ADME, organism-based; details: in vivo
[5] = Total clearance in Sprague-Dawley rat at 0.8 mg/kg, iv administered as single bolus dose by LC-MS/MS analysis; format: ADME, organism-based; details: in vivo; procedure, shortened: as §1
[6] = AUC (0 to infinity) in Sprague-Dawley rat at 0.8 mg/kg, iv administered as single bolus dose by LC-MS/MS analysis; format: ADME, organism-based; set-up: dose 0.8 mg/kg, route intravenous, time infinity; details: in vivo; procedure, shortened: as §1
[7] = Volume of distribution in Sprague-Dawley rat at 0.8 mg/kg, iv administered as single bolus dose by LC-MS/MS analysis; format: ADME, organism-based; details: in vivo; procedure, shortened: as §1
[8] = Protein binding in rat plasma up to 10 ug/ml after 2 hrs by LC-MS/MS based ultrafiltration method; details: read-out: PPB (converted)
[9] = Plasma concentration in Sprague-Dawley rat at 0.8 mg/kg, iv administered as single bolus dose after 360 mins by LC-MS/MS analysis; format: ADME, organism-based; procedure, shortened: as §1
[10] = Clearance in Sprague-Dawley rat at 4 mg/kg, iv administered as single bolus cassette dose by UPLC-MS/MS analysis; format: ADME, organism-based; details: in vivo

Structure (SMILES)	fraction unbound at 0.5 h, 5 mg/L [1]	half-life [2]	dose excreted [3]	clearance [4]	clearance [5]	AUC(0-inf) [6]	Vd [7]	fraction unbound at 2 h [8]	concentration at 6 h [9]	clearance [10]
CC[C@H](C)CCCCC(=O)N[C@@H](CCN)C(=O)N[C@H](C(=O)N[C@@H](CCN)C(=O)N[C@H]1CCNC(=O)[C@H]([C@@H](C)O)NC(=O)[C@H](CCN)NC(=O)[C@H](CCN)NC(=O)[C@H](CC(C)C)NC(=O)[C@@H](CC(C)C)NC(=O)[C@H](CCN)NC1=O)[C@@H](C)O (X2-[Dab]T[Dab][Dab][Dab][dL]L[Dab][Dab]T; lactam 4-C)	0.434	1.37 h	0.14%	5.1 mL/min/kg	2.75 mL/min/kg	5020 ng·h/mL	0.27 L/kg			
CC(C)CCCCC(=O)N[C@@H](CCN)C(=O)N[C@H](C(=O)N[C@@H](CCN)C(=O)N[C@H]1CCNC(=O)[C@H]([C@@H](C)O)NC(=O)[C@H](CCN)NC(=O)[C@H](CCN)NC(=O)[C@H](CC(C)C)NC(=O)[C@@H](Cc2ccccc2)NC(=O)[C@H](CCN)NC1=O)[C@@H](C)O [POLYMYXIN B2] ({Heptanoyl(6-Me)}-[Dab]T[Dab][Dab][Dab][dF]L[Dab][Dab]T; lactam 4-C)	0.316	1.58 h	0.09%		1.96 mL/min/kg	6930 ng·h/mL	0.23 L/kg	0.08	200 ng/mL	1.69 mL/min/kg
CC(C)CCCCC(=O)N[C@@H](CCN)C(=O)N[C@H](C(=O)N[C@@H](CCN)C(=O)N[C@H]1CCNC(=O)[C@H]([C@@H](C)O)NC(=O)[C@H](CCN)NC(=O)[C@H](CCN)NC(=O)[C@H](CC(C)C)NC(=O)[C@@H](CC(C)C)NC(=O)[C@H](CCN)NC1=O)[C@@H](C)O [COLISTIN B] ({Heptanoyl(6-Me)}-[Dab]T[Dab][Dab][Dab][dL]L[Dab][Dab]T; lactam 4-C)	0.583	1.52 h	0.24%	5.3 mL/min/kg	3.05 mL/min/kg	4600 ng·h/mL	0.37 L/kg			

Second part, the compound after the results:

fraction unbound at 0.5 h, 5 mg/L [1]	half-life [2]	dose excreted [3]	clearance [4]	clearance [5]	AUC(0-inf) [6]	Vd [7]	fraction unbound at 2 h [8]	concentration at 6 h [9]	clearance [10]	Structure (SMILES)
0.177	1.32 h	0.13%		2.39 mL/min/kg	6080 ng·h/mL	0.21 L/kg	0.08	200 ng/mL	1.65 mL/min/kg	CC[C@@H](C)CCCCC(=O)N[C@@H](CCN)C(=O)N[C@H](C(=O)N[C@@H](CCN)C(=O)N[C@H]1CCNC(=O)[C@H]([C@@H](C)O)NC(=O)[C@H](CCN)NC(=O)[C@H](CCN)NC(=O)[C@H](CC(C)C)NC(=O)[C@@H](Cc2ccccc2)NC(=O)[C@H](CCN)NC1=O)[C@@H](C)O (X1-[Dab]T[Dab][Dab][Dab][dF]L[Dab][Dab]T; lactam 4-C)
							0.08		1.69 mL/min/kg	CCCCCCCC(=O)N[C@@H](CCN)C(=O)N[C@H](C(=O)N[C@@H](CCN)C(=O)N[C@H]1CCNC(=O)[C@H]([C@@H](C)O)NC(=O)[C@H](CCN)NC(=O)[C@H](CCN)NC(=O)[C@H](CC(C)C)NC(=O)[C@@H](Cc2ccccc2)NC(=O)[C@H](CCN)NC1=O)[C@@H](C)O (Octanoyl-[Dab]T[Dab][Dab][Dab][dF]L[Dab][Dab]T; lactam 4-C)
